In ChEMBL document CHEMBL1152401, “Synthesis of novel macrolide derivatives with imidazo[4,5-b]pyridinyl sulfur contained alkyl side chains and their antibacterial activity” (Bioorg Med Chem Lett, 2009):
Activity calls are given as the source filed them. The calls are words filed in the database; no cut-off is given here.

What was measured:
Format in all cases: functional, organism-based
[1] = test system: Streptococcus pneumoniae; assay: Antimicrobial activity against erythromycin-susceptible Streptococcus pneumoniae ATCC 49619 by broth microdilution method
Outline: (§1)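 MIC by broth microdilution following NCCLS recommendations. Strains used as erythromycin-susceptible clinical or reference isolates: S. pneumoniae ATCC 49619 and 07H252, S. pyogenes 07U084 and 07U086. Resistant comparison strains came from MOHNARIN, China. Value reported as minimum inhibitory concentration.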

[2] = test system: Streptococcus pneumoniae; assay: Antimicrobial activity against erythromycin-susceptible Streptococcus pneumoniae 07H252 by broth microdilution method; outline: as §1
[3] = test system: Streptococcus pneumoniae; assay: Antimicrobial activity against erythromycin-resistant Streptococcus pneumoniae 07Z001 by broth microdilution method
Outline: (§2)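 MIC by broth microdilution as recommended by NCCLS. Strains are constitutively erythromycin-resistant clinical isolates supplied by the Ministry of Health National Antimicrobial Resistance Investigation Net (MOHNARIN, China).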

[4] = test system: Streptococcus pneumoniae; assay: Antimicrobial activity against erythromycin-resistant Streptococcus pneumoniae 05Z006 by broth microdilution method; outline: as §2
[5] = test system: Streptococcus pyogenes; assay: Antimicrobial activity against erythromycin-susceptible Streptococcus pyogenes 07U084 by broth microdilution method; outline: as §1
[6] = test system: Streptococcus pyogenes; assay: Antimicrobial activity against erythromycin-susceptible Streptococcus pyogenes 07U086 by broth microdilution method; outline: as §1
[7] = test system: Streptococcus pyogenes; assay: Antimicrobial activity against erythromycin-resistant Streptococcus pyogenes 07Z011 by broth microdilution method; outline: as §2
[8] = test system: Streptococcus pyogenes; assay: Antimicrobial activity against erythromycin-resistant Streptococcus pyogenes 07Z014 by broth microdilution method; outline: as §2
[9] = test system: Streptococcus pyogenes; assay: Antimicrobial activity against erythromycin-resistant Streptococcus pyogenes 07Z016 by broth microdilution method; outline: as §2

| SMILES | Activity [1] | Activity [2] | Activity [3] | Activity [4] | Activity [5] | Activity [6] | Activity [7] | Activity [8] | Activity [9] |
| --- | --- | --- | --- | --- | --- | --- | --- | --- | --- |
| CC[C@H]1OC(=O)[C@H](C)C(=O)[C@H](C)[C@@H](O[C@@H]2O[C@H](C)C[C@H](N(C)C)[C@H]2O)[C@@](C)(OC)C[C@@H](C)C(=O)[C@H](C)[C@H]2N(CCCSc3nc4ccc(OC)nc4[nH]3)C(=O)O[C@]12C | Active | Active | Active | Active | Active | Active | Active | Active | Active |
| CC[C@H]1OC(=O)[C@H](C)C(=O)[C@H](C)[C@@H](O[C@@H]2O[C@H](C)C[C@H](N(C)C)[C@H]2O)[C@](C)(OC)C[C@@H](C)C(=O)[C@H](C)[C@H]2N(CCCCn3cnc(-c4cccnc4)c3)C(=O)O[C@]12C | Active | Active | Active | Active | Active | Active | Active | Active | Active |
| CC[C@H]1OC(=O)[C@H](C)[C@@H](OC(=O)Cc2cccnc2)[C@H](C)[C@@H](O[C@@H]2O[C@H](C)C[C@H](N(C)C)[C@H]2O)[C@@](C)(OC)C[C@@H](C)C(=O)[C@H](C)[C@H]2N(CCCCSc3nc4ccc(OC)nc4[nH]3)C(=O)O[C@]12C | Active | Active | Active | Active | Active | Active | Active | Active | Active |
| CC[C@H]1OC(=O)[C@H](C)[C@@H](OC(=O)Cc2cccnc2)[C@H](C)[C@@H](O[C@@H]2O[C@H](C)C[C@H](N(C)C)[C@H]2O)[C@@](C)(OC)C[C@@H](C)C(=O)[C@H](C)[C@H]2N(CCCSc3nc4ccc(OC)nc4[nH]3)C(=O)O[C@]12C | Active | Active | Active | Active | Active | Active | Active | Active | Active |
| CC[C@H]1OC(=O)[C@H](C)[C@@H](OC(=O)Cc2ccc3c(c2)OCO3)[C@H](C)[C@@H](O[C@@H]2O[C@H](C)C[C@H](N(C)C)[C@H]2O)[C@@](C)(OC)C[C@@H](C)C(=O)[C@H](C)[C@H]2N(CCCSc3nc4ccc(OC)nc4[nH]3)C(=O)O[C@]12C | Active | Active | Active | Active | Active | Active | Active | Active | Active |
| CC[C@H]1OC(=O)[C@H](C)[C@@H](OC(=O)Cc2ccc3c(c2)OCO3)[C@H](C)[C@@H](O[C@@H]2O[C@H](C)C[C@H](N(C)C)[C@H]2O)[C@@](C)(OC)C[C@@H](C)C(=O)[C@H](C)[C@H]2N(CCCCSc3nc4ccc(OC)nc4[nH]3)C(=O)O[C@]12C | Active | Active | Active | Active | Active | Active | Active | Active | Active |
| CC[C@H]1OC(=O)[C@H](C)[C@@H](O[C@H]2C[C@@](C)(OC)[C@@H](O)[C@H](C)O2)[C@H](C)[C@@H](O[C@@H]2O[C@H](C)C[C@H](N(C)C)[C@H]2O)[C@](C)(O)C[C@@H](C)CN(C)[C@H](C)[C@@H](O)[C@]1(C)O | Active | Active | inactive | inactive | Active | Active | inactive | inactive | inactive |
| CC[C@H]1OC(=O)[C@H](C)[C@@H](O[C@H]2C[C@@](C)(OC)[C@@H](O)[C@H](C)O2)[C@H](C)[C@@H](O[C@@H]2O[C@H](C)C[C@H](N(C)C)[C@H]2O)[C@](C)(OC)C[C@@H](C)C(=O)[C@H](C)[C@@H](O)[C@]1(C)O | Active | Active | inactive | inactive | Active | Active | inactive | inactive | inactive |
